Measured values pooled from the literature.
Each line is one published result; the experiments were not run side by side.
Target: Homeodomain-interacting protein kinase 2 (HIPK2, Homo sapiens, UniProt Q9H2X6)
Concentration: 1 µM

SMILES | test | remaining binding
CNC(=O)[C@@H]1CC[C@@H](n2c(-c3ccc4cnccc4c3)nc3ccc(C(=O)NCc4cccc(C(N)=O)c4)cc32)C1 | binding, competition with immobilised ligand | 100%
CN(CCCC(F)(F)F)c1nccc(-c2cnn3ncccc23)n1 | binding | 100%
CCN1CCN(Cc2ccc(C(=O)Nc3ccc(C)c(Oc4ccc5c(c4)CC(=O)N5)c3)cc2C(F)(F)F)CC1 | binding, competition with immobilised ligand | 100%
N[C@@H]1CCN(c2nccc(-c3cnn4ncccc34)n2)C1 | binding | 100%
C=CC(=O)N1CCC(C(=O)NCC(=O)N2CCN(c3nc(-c4cnc(N)nc4C(F)F)nc(N4CCOCC4)n3)CC2)CC1 | binding, competition with immobilised ligand | 83%
O=C(NCCCN1CCOCC1)c1ccc(Nc2nccc(-c3cc4ccccc4s3)n2)cc1 | binding, competition with immobilised ligand | 34%
Cn1nc(C(F)(F)F)cc1-c1cnc(N2CCc3cc(S(=O)(=O)Nc4c(F)cc(Cl)cc4F)cc(N4CCCC4=O)c32)nc1 | cell-free assay, competition with immobilised ligand | 74%
C[C@H]1CCN(c2nccc(-c3cnn4ncccc34)n2)C1 | binding | 45%
COc1cnc(Nc2cccc(S(N)(=O)=O)c2)nc1N1CCN(c2ccccc2)CC1 | binding, competition with immobilised ligand | 100%
F[C@@H]1CCN(c2nccc(-c3cnn4ncccc34)n2)C1 | binding | 100%
Cc1cc(-n2nc(Cc3cc(F)cc(C(F)(F)F)c3)nc2C)ccc1C(N)=O | cell-free assay, competition with immobilised ligand | 100%
CN(c1nccc(-c2cnn3ncccc23)n1)C1CC1 | binding | 100%
CCC(=O)N[C@@H]1CC[C@H](C(=O)N(C)c2ccc(-c3nc4ccccc4o3)cc2)C1 | cell-free assay, competition with immobilised ligand | 100%
O=C(c1ccc(Nc2nccc(-c3cc4ccccc4s3)n2)cc1)N1CCC(N2CCCC2)CC1 | binding, competition with immobilised ligand | 8.8%
NS(=O)(=O)c1cc(NC(=O)C2(c3ccccc3Cl)CC2)ccc1Oc1cccc(Cl)c1 | cell-free assay, competition with immobilised ligand | 88%
O=C(Nc1c[nH]nc1C(=O)NC1CCNCC1)c1cc(F)cc(F)c1 | binding, competition with immobilised ligand | 33%
C[C@H](NC(=O)c1cnc2n1[C@](C)(Cc1ccc(C#N)cc1)C(=O)N2c1cc(Cl)c(F)c(Cl)c1)C(=O)NC1(c2ccccn2)CC1 | cell-free assay, competition with immobilised ligand | 100%
Cc1cnn2ncc(-c3ccnc(N(C)C)n3)c2c1 | binding | 63%
O=C(NCc1ncc(C(F)(F)F)cc1Cl)c1ccc2c(c1)C1(CCS(=O)(=O)CC1)[C@@H](C1CC1)N2S(=O)(=O)c1ccc(F)cc1 | cell-free assay, competition with immobilised ligand | 72%
CN(C)c1nccc(-c2cnn3ncccc23)n1 | binding | 49%
Cc1cnc(Nc2ccc(C(=O)N3CCC(N4CCCC4)CC3)cc2)nc1-c1cc2ccccc2s1 | binding, competition with immobilised ligand | 0.5%
CCCOc1ccc([C@@H]2[C@@H](C(=O)O)[C@H](c3ccc4c(c3)OCO4)CN2CC(=O)Nc2c(CC)cccc2CC)cc1 | cell-free assay, competition with immobilised ligand | 80%
